According to ChEMBL document CHEMBL4311951, “Potent and Preferential Degradation of CDK6 via Proteolysis Targeting Chimera Degraders” (J Med Chem, 2019):
Activity calls are given as the source filed them. No cut-off for these calls is given here.

Experiments:
Homo sapiens [1] = organism: Homo sapiens; experiment: Induction of cIAP-mediated CDK6 degradation in human U251 cells at 1 uM after 24 hrs by immunoblot analysis; assay type: cell-based
Homo sapiens [2] = organism: Homo sapiens; experiment: Induction of cIAP-mediated CDK4 degradation in human U251 cells at 1 uM after 24 hrs by immunoblot analysis; assay type: cell-based
Daoy = experiment: Induction of cIAP-mediated CDK6 degradation in human DAOY cells at 1 uM after 24 hrs by immunoblot analysis; assay type: cell-based
Method in brief: (§1)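 Medulloblastoma DAOY cells treated 24 h with PROTACs at 1 μM; CDK6 levels then assessed by immunoblot. Palbociclib at 500 nM and 1 μM as positive control.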

[3] = target: T1, E3 ubiquitin-protein ligase Mdm2/CDK6 (Homo sapiens) (UniProt Q00987+Q00534); experiment: Induction of MDM2-mediated CDK6 degradation in human U251 cells at 1 uM after 24 hrs by immunoblot analysis; assay type: cell-based
[4] = target: T1, E3 ubiquitin-protein ligase Mdm2/CDK6 (Homo sapiens); experiment: Induction of MDM2-mediated CDK6 degradation in human DAOY cells at 1 uM after 24 hrs by immunoblot analysis; assay type: cell-based; method in brief: as §1
[5] = test system: E3 ubiquitin-protein ligase Mdm2/Cyclin-dependent kinase 4 (Homo sapiens); experiment: Induction of MDM2-mediated CDK4 degradation in human U251 cells at 1 uM after 24 hrs by immunoblot analysis
THP-1 = experiment: Antiproliferative activity against human THP1 cells after 84 hrs by CCK8 assay; assay type: functional, cell-based
Method in brief: (§2)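 Suspension haematopoietic lines seeded in triplicate in 96-well plates; drug stock added immediately to the final concentrations. After 84 h culture, CCK-8 reagent added and absorbance at OD450 nm read after 2 h incubation.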

MM1.S = experiment: Antiproliferative activity against human MM1S cells after 84 hrs by CCK8 assay; assay type: functional, cell-based; method in brief: as §2
Homo sapiens [6] = organism: Homo sapiens; experiment: (§3) Antiproliferative activity against human Mino cells after 84 hrs by CCK8 assay; assay type: functional, cell-based; method in brief: as §2
RPMI-8226 = experiment: Antiproliferative activity against human RPMI8226 cells after 84 hrs by CCK8 assay; assay type: functional, cell-based; method in brief: as §2
HL-60 = experiment: Antiproliferative activity against human HL60 cells after 84 hrs by CCK8 assay; assay type: functional, cell-based; method in brief: as §2
JeKo-1 = experiment: Antiproliferative activity against human JeKo1 cells after 84 hrs by CCK8 assay; assay type: functional, cell-based; method in brief: as §2
[7] = target: Protein cereblon/Cyclin-dependent kinase 6 (Homo sapiens, UniProt Q00534+Q96SW2); experiment: Induction of CRBN-mediated CDK6 degradation in human U251 cells after 24 hrs by immunoblot analysis; assay type: cell-based
[8] = target: Protein cereblon/Cyclin-dependent kinase 4 (Homo sapiens, UniProt P11802+Q96SW2); experiment: Induction of CRBN-mediated CDK4 degradation in human U251 cells after 24 hrs by immunoblot analysis; assay type: cell-based
[9] = target: Protein cereblon/Cyclin-dependent kinase 1 (Homo sapiens, UniProt P06493+Q96SW2); experiment: Induction of CRBN-mediated CDK1 degradation in human U251 cells at 500 nM after 4 hrs […]; assay type: cell-based; conditions: 0.5 µM
Method in brief: (§4)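 U251 cells grown to 70–80% confluency, exposed to 500 nM degrader or DMSO for 4 h. Harvested by trypsinization, washed in cold PBS, lysed in RIPA on ice 30 min. Lysates BCA-quantified, acetone-precipitated, TMT-labelled and analysed by MS2 quantitation.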

[10] = target: Protein cereblon/Cyclin-dependent kinase 2 (Homo sapiens, UniProt P24941+Q96SW2); experiment: Induction of CRBN-mediated CDK2 degradation in human U251 cells at 500 nM after 4 hrs by immunoblot analysis; assay type: cell-based; conditions: 0.5 µM
[11] = target: Protein cereblon/Cyclin-dependent kinase 5 (Homo sapiens, UniProt Q00535+Q96SW2); experiment: Induction of CRBN-mediated CDK5 degradation in human U251 cells at 500 nM after 4 hrs by […]; assay type: cell-based; conditions: 0.5 µM; method in brief: as §4
[12] = target: Protein cereblon/Cyclin-dependent kinase 9 (Homo sapiens, UniProt P50750+Q96SW2); experiment: Induction of CRBN-mediated CDK9 degradation in human U251 cells at 500 nM after 4 hrs […]; assay type: cell-based; conditions: 0.5 µM; method in brief: as §4
[13] = target: Protein cereblon/G1/S-specific cyclin-D1 (Homo sapiens, UniProt P24385+Q96SW2); experiment: Induction of CRBN-mediated CCND1 degradation in human U251 cells at 500 nM after 4 hrs by […]; assay type: cell-based; conditions: 0.5 µM; method in brief: as §4
[14] = target: Protein cereblon/Dual specificity mitogen-activated protein kinase kinase 1 (Homo sapiens, UniProt Q02750+Q96SW2); experiment: Induction of CRBN-mediated MEK1 degradation in human U251 cells at 500 nM after 4 hrs by immunoblot analysis; assay type: cell-based; conditions: 0.5 µM
[15] = target: Protein cereblon/Epidermal growth factor receptor (Homo sapiens, UniProt P00533+Q96SW2); experiment: Induction of CRBN-mediated EGFR degradation in human U251 cells at 500 nM after 4 hrs […]; assay type: cell-based; conditions: 0.5 µM; method in brief: as §4
[16] = as §3; assay type: functional, cell-based; method in brief: as §2
MCF7 [17] = experiment: Antiproliferative activity against palbociclib-resistant human MCF7 cells with CDK6 gene amplification after 6 days by alamarBlue assay; assay type: functional, cell-based
Method in brief: (§5)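 Parental or palbociclib-resistant MCF-7 cells (CDK6-N2 or FAT1 knockout) exposed to serial concentrations of degrader for 6 days, then viability determined.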

MCF7 [18] = experiment: Antiproliferative activity against Fat1 knockout human MCF7 cells after 6 days by alamarBlue assay; assay type: functional, cell-based; method in brief: as §5

T1 sequence (Q00534 whole entry, looked up): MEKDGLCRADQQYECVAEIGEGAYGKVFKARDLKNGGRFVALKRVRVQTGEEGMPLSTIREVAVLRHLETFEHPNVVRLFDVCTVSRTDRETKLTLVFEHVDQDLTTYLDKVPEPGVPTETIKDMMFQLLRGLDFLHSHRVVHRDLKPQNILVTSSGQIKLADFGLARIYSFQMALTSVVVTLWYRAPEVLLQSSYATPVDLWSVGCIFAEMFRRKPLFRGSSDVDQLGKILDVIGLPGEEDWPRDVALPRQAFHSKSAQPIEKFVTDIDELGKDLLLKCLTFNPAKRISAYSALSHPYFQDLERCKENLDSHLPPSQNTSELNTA
T1 sequence (Q00987 whole entry, looked up): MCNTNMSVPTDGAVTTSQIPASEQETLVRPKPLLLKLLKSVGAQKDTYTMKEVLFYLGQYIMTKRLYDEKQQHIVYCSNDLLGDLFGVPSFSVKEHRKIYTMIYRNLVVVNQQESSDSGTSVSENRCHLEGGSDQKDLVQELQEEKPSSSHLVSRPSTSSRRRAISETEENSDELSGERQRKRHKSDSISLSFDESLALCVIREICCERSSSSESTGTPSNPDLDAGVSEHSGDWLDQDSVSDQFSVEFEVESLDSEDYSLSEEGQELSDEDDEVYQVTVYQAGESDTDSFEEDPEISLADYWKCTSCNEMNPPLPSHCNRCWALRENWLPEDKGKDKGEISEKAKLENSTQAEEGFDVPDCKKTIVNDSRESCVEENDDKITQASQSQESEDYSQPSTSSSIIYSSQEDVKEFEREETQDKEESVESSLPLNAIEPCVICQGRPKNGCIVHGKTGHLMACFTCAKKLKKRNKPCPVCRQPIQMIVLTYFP
Protein cereblon/Cyclin-dependent kinase 4, sequence (P11802 whole entry): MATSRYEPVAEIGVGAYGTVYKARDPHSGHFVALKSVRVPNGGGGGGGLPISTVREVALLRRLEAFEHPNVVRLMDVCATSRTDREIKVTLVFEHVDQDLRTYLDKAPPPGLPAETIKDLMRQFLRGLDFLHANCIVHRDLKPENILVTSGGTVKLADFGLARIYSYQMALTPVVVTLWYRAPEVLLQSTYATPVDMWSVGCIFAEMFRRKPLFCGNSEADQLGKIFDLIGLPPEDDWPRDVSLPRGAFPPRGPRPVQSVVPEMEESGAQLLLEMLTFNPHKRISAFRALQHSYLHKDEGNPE
Protein cereblon/Cyclin-dependent kinase 4, sequence (Q96SW2 whole entry): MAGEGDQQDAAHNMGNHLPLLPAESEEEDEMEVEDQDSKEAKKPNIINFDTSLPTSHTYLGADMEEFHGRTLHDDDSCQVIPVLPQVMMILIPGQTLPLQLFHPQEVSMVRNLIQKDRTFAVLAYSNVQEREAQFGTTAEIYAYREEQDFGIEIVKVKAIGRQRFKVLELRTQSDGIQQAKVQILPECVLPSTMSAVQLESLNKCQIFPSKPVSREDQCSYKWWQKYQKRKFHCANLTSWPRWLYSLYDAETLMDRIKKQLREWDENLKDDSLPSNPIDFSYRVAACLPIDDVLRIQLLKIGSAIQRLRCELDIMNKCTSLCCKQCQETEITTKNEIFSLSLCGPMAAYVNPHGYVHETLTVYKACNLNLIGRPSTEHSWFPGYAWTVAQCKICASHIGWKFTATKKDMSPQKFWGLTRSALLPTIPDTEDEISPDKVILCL
Protein cereblon/Cyclin-dependent kinase 6, sequence (Q00534 whole entry): as the sequence (Q00534 whole entry, looked up) above
Protein cereblon/Cyclin-dependent kinase 6, sequence (Q96SW2 whole entry): as the sequence (Q96SW2 whole entry) above
Protein cereblon/Cyclin-dependent kinase 9, sequence (P50750 whole entry): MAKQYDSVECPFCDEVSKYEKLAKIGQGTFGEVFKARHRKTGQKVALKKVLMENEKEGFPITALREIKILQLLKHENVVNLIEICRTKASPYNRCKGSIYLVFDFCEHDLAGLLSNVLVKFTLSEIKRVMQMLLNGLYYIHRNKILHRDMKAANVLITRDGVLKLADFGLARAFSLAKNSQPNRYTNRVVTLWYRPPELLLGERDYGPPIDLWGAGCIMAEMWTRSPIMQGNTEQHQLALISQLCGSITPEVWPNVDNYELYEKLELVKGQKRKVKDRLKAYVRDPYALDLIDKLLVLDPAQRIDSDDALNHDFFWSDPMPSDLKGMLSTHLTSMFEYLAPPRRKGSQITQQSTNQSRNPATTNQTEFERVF
Protein cereblon/Cyclin-dependent kinase 9, sequence (Q96SW2 whole entry): as the sequence (Q96SW2 whole entry) above
Protein cereblon/G1/S-specific cyclin-D1, sequence (P24385 whole entry): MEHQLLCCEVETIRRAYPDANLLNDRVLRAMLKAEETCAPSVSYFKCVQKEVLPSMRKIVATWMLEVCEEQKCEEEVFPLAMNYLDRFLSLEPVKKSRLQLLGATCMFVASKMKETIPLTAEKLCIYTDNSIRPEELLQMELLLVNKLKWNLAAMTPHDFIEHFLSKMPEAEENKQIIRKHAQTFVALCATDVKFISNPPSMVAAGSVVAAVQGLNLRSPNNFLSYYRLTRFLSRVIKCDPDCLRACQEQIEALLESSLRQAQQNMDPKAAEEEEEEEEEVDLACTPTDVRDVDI
Protein cereblon/G1/S-specific cyclin-D1, sequence (Q96SW2 whole entry): as the sequence (Q96SW2 whole entry) above
Protein cereblon/Cyclin-dependent kinase 5, sequence (Q00535 whole entry): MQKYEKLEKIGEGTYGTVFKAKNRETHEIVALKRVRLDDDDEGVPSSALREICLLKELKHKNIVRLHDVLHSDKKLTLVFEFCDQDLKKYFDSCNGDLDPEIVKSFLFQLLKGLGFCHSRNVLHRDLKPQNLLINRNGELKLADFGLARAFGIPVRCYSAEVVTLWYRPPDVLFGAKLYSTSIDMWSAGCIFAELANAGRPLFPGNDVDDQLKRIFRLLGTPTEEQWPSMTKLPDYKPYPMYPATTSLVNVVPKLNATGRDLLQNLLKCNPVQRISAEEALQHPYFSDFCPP
Protein cereblon/Cyclin-dependent kinase 5, sequence (Q96SW2 whole entry): as the sequence (Q96SW2 whole entry) above

Structure (SMILES) | Activity (Homo sapiens [1]) | Activity (Homo sapiens [2]) | Activity (Daoy) | Activity (THP-1) | Activity (RPMI-8226) | Activity (HL-60) | Activity (JeKo-1) | also measured
CC(=O)c1c(C)c2cnc(Nc3ccc(N4CCN(Cc5cn(CCOCCOCCOCCNC(=O)[C@H](CC(C)C)NC(=O)[C@@H](O)[C@H](N)Cc6ccccc6)nn5)CC4)cn3)nc2n(C2CCCC2)c1=O | inactive | inactive | inactive | – | – | – | – | –
CC(=O)c1c(C)c2cnc(Nc3ccc(N4CCN(Cc5cn(CCOCCOCCNC(=O)[C@H](CC(C)C)NC(=O)[C@@H](O)[C@H](N)Cc6ccccc6)nn5)CC4)cn3)nc2n(C2CCCC2)c1=O | inactive | inactive | inactive | – | – | – | – | –
COc1ccc(C2=N[C@H](c3ccc(Cl)cc3)[C@H](c3ccc(Cl)cc3)N2C(=O)N2CCN(CC(=O)NCCOCCOCCn3cc(CN4CCN(c5ccc(Nc6ncc7c(C)c(C(C)=O)c(=O)n(C8CCCC8)c7n6)nc5)CC4)nn3)CC2)c(OC(C)C)c1 | – | – | – | – | – | – | – | Activity [3]: inactive; Activity [4]: inactive; Activity [5]: inactive
CC(=O)c1c(C)c2cnc(Nc3ccc(N4CCN(Cc5cn(CCOCCOCCOCCOCCNC(=O)[C@H](CC(C)C)NC(=O)[C@@H](O)[C@H](N)Cc6ccccc6)nn5)CC4)cn3)nc2n(C2CCCC2)c1=O | inactive | inactive | inactive | – | – | – | – | –
COc1ccc(C2=N[C@H](c3ccc(Cl)cc3)[C@H](c3ccc(Cl)cc3)N2C(=O)N2CCN(CC(=O)NCCOCCn3cc(CN4CCN(c5ccc(Nc6ncc7c(C)c(C(C)=O)c(=O)n(C8CCCC8)c7n6)nc5)CC4)nn3)C(=O)C2)c(OC(C)C)c1 | – | – | – | – | – | – | – | Activity [3]: inactive; Activity [4]: inactive; Activity [5]: inactive
CCN1C(=O)CCC(N2C(=O)c3cccc(NCCOCCn4cc(CN5CCN(c6ccc(Nc7ncc8c(C)c(C(C)=O)c(=O)n(C9CCCC9)c8n7)nc6)CC5)nn4)c3C2=O)C1=O (stereo unspecified) | – | – | – | inactive | inactive | inactive | inactive | Activity (MM1.S): inactive; Activity (Homo sapiens [6]): inactive
CC(=O)c1c(C)c2cnc(Nc3ccc(N4CCN(Cc5cn(CCOCCNc6cccc7c6C(=O)N(C6CCC(=O)NC6=O)C7=O)nn5)CC4)cn3)nc2n(C2CCCC2)c1=O (stereo unspecified) | – | – | – | Active | Active | Active | Active | DC50 [7]: 2.1 nM; DC50 [8]: 150 to 180 nM; Activity [9]: Not Active; Activity [10]: Not Active; Activity [11]: Not Active; Activity [12]: Not Active; Activity [13]: Not Active; Activity [14]: Not Active; Activity [15]: Not Active; IC50 (MM1.S): 10 nM; IC50 [16]: 8 nM; Activity (MCF7 [17]): Active; Activity (MCF7 [18]): Active
CC(=O)c1c(C)c2cnc(Nc3ccc(N4CCNCC4)cn3)nc2n(C2CCCC2)c1=O [PALBOCICLIB] | – | – | – | Active | Active | Active | Active | IC50 (MM1.S): 200 nM; IC50 [16]: 45 nM
CCN1C(=O)CCC(N2C(=O)c3cccc(NCCOCCOCCn4cc(CN5CCN(c6ccc(Nc7ncc8c(C)c(C(C)=O)c(=O)n(C9CCCC9)c8n7)nc6)CC5)nn4)c3C2=O)C1=O (stereo unspecified) | – | – | – | inactive | inactive | inactive | inactive | Activity (MM1.S): inactive; Activity (Homo sapiens [6]): inactive
COc1ccc(C2=N[C@H](c3ccc(Cl)cc3)[C@H](c3ccc(Cl)cc3)N2C(=O)N2CCN(CC(=O)NCCOCCOCCOCCn3cc(CN4CCN(c5ccc(Nc6ncc7c(C)c(C(C)=O)c(=O)n(C8CCCC8)c7n6)nc5)CC4)nn3)C(=O)C2)c(OC(C)C)c1 | – | – | – | – | – | – | – | Activity [3]: inactive; Activity [4]: inactive; Activity [5]: inactive
CC(=O)c1c(C)c2cnc(Nc3ccc(N4CCN(Cc5cn(CCOCCNC(=O)[C@H](CC(C)C)NC(=O)[C@@H](O)[C@H](N)Cc6ccccc6)nn5)CC4)cn3)nc2n(C2CCCC2)c1=O | inactive | inactive | inactive | – | – | – | – | –
